Measurements as given in ChEMBL document CHEMBL3867462, “Synthesis and in vitro antikinetoplastid activity of polyamine-hydroxybenzotriazole conjugates” (Bioorg Med Chem, 2017).
pIC50, pKi: −log10 of the molar value.

Test system: not listed separately
Assay: Cytotoxicity against mouse RAW264.7 cells assessed as cell growth inhibition after 72 hrs by Alamar blue dye-based assay
Assay type: toxicity
Conditions: not given
Summary of the method: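 RAW 264.7 cells in DMEM with 10% heat-inactivated FBS were seeded at 5×10³ cells/well and incubated 24 h at 37 °C, 5% CO2. The medium was then replaced with fresh DMEM containing compound.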

| Structure (SMILES) | CC50 at 72 h [µM] |
| --- | --- |
| Cl.NCCCNC(=O)COn1nnc2ccccc21 | > 100 |
| O=C(O)COn1nnc2ccccc21 | > 100 |
| CCCCCCCCCCCCCCCCOP(=O)([O-])OCC[N+](C)(C)C [MILTEFOSINE] | > 100 |
| Cl.Cl.NCCCNCCCCNC(=O)COn1nnc2ccccc21 | > 100 |
| CC(C)(C)OC(=O)NCCCN(CCCCN(CCCNC(=O)COn1nnc2ccccc21)C(=O)OC(C)(C)C)C(=O)OC(C)(C)C | 37.4 |
| CC(C)(C)OC(=O)NCCCCN(CCCNC(=O)COn1nnc2ccccc21)C(=O)OC(C)(C)C | > 100 |
| CC(C)(C)OC(=O)NCCCCN(CCCNC(=O)OC(C)(C)C)C(=O)COn1nnc2ccccc21 | 12.5 |
| CC(C)(C)OC(=O)NCCCCNC(=O)COn1nnc2ccccc21 | > 100 |
| Cl.Cl.Cl.NCCCNCCCCNCCCNC(=O)COn1nnc2ccccc21 | > 100 |
| NCCCCNCCCN [SPERMIDINE] | > 100 |
| CC(C)(C)OC(=O)NCCCNC(=O)COn1nnc2ccccc21 | > 100 |
| Cl.Cl.NCCCCNCCCNC(=O)COn1nnc2ccccc21 | > 100 |
| Cl.Cl.NCCCCN(CCCN)C(=O)COn1nnc2ccccc21 | > 100 |
| CC(C)(C)OC(=O)NCCCN(CCCCNC(=O)COn1nnc2ccccc21)C(=O)OC(C)(C)C | > 100 |
| N=C(N)c1ccc(OCCCCCOc2ccc(C(=N)N)cc2)cc1 [PENTAMIDINE] | > 100 |
| Cl.NCCCCNC(=O)COn1nnc2ccccc21 | > 100 |

Test system: not listed separately
Assay: Selectivity index, ratio of CC50 for mouse RAW 264.7 cells to IC50 for Leishmania donovani LV9 axenic amastigotes
Assay type: functional
Conditions: not given
Summary of the method: (§1)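 Selectivity index is the CC50 on RAW 264.7 cells divided by the IC50 on the parasite.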

| Structure (SMILES) | Ratio CC50/IC50 |
| --- | --- |
| Cl.Cl.NCCCNCCCCNC(=O)COn1nnc2ccccc21 | 9 |
| CC(C)(C)OC(=O)NCCCN(CCCCN(CCCNC(=O)COn1nnc2ccccc21)C(=O)OC(C)(C)C)C(=O)OC(C)(C)C | 1.4 |
| CC(C)(C)OC(=O)NCCCCN(CCCNC(=O)COn1nnc2ccccc21)C(=O)OC(C)(C)C | 1.6 |
| CC(C)(C)OC(=O)NCCCCN(CCCNC(=O)OC(C)(C)C)C(=O)COn1nnc2ccccc21 | 1 |
| Cl.Cl.Cl.NCCCNCCCCNCCCNC(=O)COn1nnc2ccccc21 | 9 |
| NCCCCNCCCN [SPERMIDINE] | 12 |
| Cl.Cl.NCCCCNCCCNC(=O)COn1nnc2ccccc21 | 1.5 |

Test system: not listed separately
Assay: Selectivity index, ratio of CC50 for mouse RAW 264.7 cells to IC50 for Trypanosoma brucei gambiense FeoITMAP/1893 trypomastigotes
Assay type: functional
Conditions: not given
Summary of the method: as §1

| Structure (SMILES) | Ratio CC50/IC50 |
| --- | --- |
| Cl.Cl.NCCCNCCCCNC(=O)COn1nnc2ccccc21 | 3 |
| CC(C)(C)OC(=O)NCCCN(CCCCN(CCCNC(=O)COn1nnc2ccccc21)C(=O)OC(C)(C)C)C(=O)OC(C)(C)C | 10 |
| CC(C)(C)OC(=O)NCCCCN(CCCNC(=O)COn1nnc2ccccc21)C(=O)OC(C)(C)C | 85 |
| CC(C)(C)OC(=O)NCCCCN(CCCNC(=O)OC(C)(C)C)C(=O)COn1nnc2ccccc21 | 4 |
| Cl.Cl.Cl.NCCCNCCCCNCCCNC(=O)COn1nnc2ccccc21 | 7 |
| NCCCCNCCCN [SPERMIDINE] | 29 |
| CC(C)(C)OC(=O)NCCCNC(=O)COn1nnc2ccccc21 | 3 |
| Cl.Cl.NCCCCNCCCNC(=O)COn1nnc2ccccc21 | 1 |
| Cl.Cl.NCCCCN(CCCN)C(=O)COn1nnc2ccccc21 | 4 |
| CC(C)(C)OC(=O)NCCCN(CCCCNC(=O)COn1nnc2ccccc21)C(=O)OC(C)(C)C | 50 |
| Cl.NCCCCNC(=O)COn1nnc2ccccc21 | 11 |

Test system: Trypanosoma brucei gambiense
Assay: Antitrypanosomal against bloostream forms of Trypanosoma brucei gambiense FeoITMAP/1893 trypomastigotes after 72 hrs in the dark by resazurin assay
Assay type: functional
Conditions: FeoITMAP/1893, 72 h
Summary of the method: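 Bloodstream trypanosomes were seeded at 4×10⁴/mL with compound dilutions in supplemented medium containing NaHCO3, hypoxanthine, bathocuproine, thymidine and 2-mercaptoethanol. Incubation was 72 h.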

| Structure (SMILES) | pIC50 |
| --- | --- |
| Cl.NCCCNC(=O)COn1nnc2ccccc21 | < 4.00 |
| O=C(O)COn1nnc2ccccc21 | < 4.00 |
| Cl.Cl.NCCCNCCCCNC(=O)COn1nnc2ccccc21 | 4.41 |
| CC(C)(C)OC(=O)NCCCN(CCCCN(CCCNC(=O)COn1nnc2ccccc21)C(=O)OC(C)(C)C)C(=O)OC(C)(C)C | 5.46 |
| CC(C)(C)OC(=O)NCCCCN(CCCNC(=O)COn1nnc2ccccc21)C(=O)OC(C)(C)C | 5.92 |
| CC(C)(C)OC(=O)NCCCCN(CCCNC(=O)OC(C)(C)C)C(=O)COn1nnc2ccccc21 | 5.49 |
| CC(C)(C)OC(=O)NCCCCNC(=O)COn1nnc2ccccc21 | < 4.00 |
| Cl.Cl.Cl.NCCCNCCCCNCCCNC(=O)COn1nnc2ccccc21 | 4.86 |
| NCCCCNCCCN [SPERMIDINE] | 5.48 |
| CC(C)(C)OC(=O)NCCCNC(=O)COn1nnc2ccccc21 | 4.54 |
| Cl.Cl.NCCCCNCCCNC(=O)COn1nnc2ccccc21 | 4.14 |
| Cl.Cl.NCCCCN(CCCN)C(=O)COn1nnc2ccccc21 | 4.60 |
| CC(C)(C)OC(=O)NCCCN(CCCCNC(=O)COn1nnc2ccccc21)C(=O)OC(C)(C)C | 5.70 |
| N=C(N)c1ccc(OCCCCCOc2ccc(C(=N)N)cc2)cc1 [PENTAMIDINE] | 8.68 |
| Cl.NCCCCNC(=O)COn1nnc2ccccc21 | 5.02 |

Test system: Leishmania donovani
Assay: Antileishmanial against of Leishmania donovani LV9 axenic amastigotes after 72 hrs by SYBR1 green-based qPCR analysis
Assay type: functional
Conditions: LV9, 72 h
Summary of the method: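 Axenic amastigotes were grown at 37 °C under 5% CO2, in medium at pH 5.5 containing glucose, glutamine, trypticase peptone, haemin and 20% FBS. Parasite load was read by SYBR green I fluorescence in a qPCR instrument and converted against a standard range of known parasite densities.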

| Structure (SMILES) | pIC50 |
| --- | --- |
| Cl.NCCCNC(=O)COn1nnc2ccccc21 | < 4.00 |
| O=C(O)COn1nnc2ccccc21 | < 4.00 |
| CCCCCCCCCCCCCCCCOP(=O)([O-])OCC[N+](C)(C)C [MILTEFOSINE] | 5.72 |
| Cl.Cl.NCCCNCCCCNC(=O)COn1nnc2ccccc21 | < 4.00 |
| CC(C)(C)OC(=O)NCCCN(CCCCN(CCCNC(=O)COn1nnc2ccccc21)C(=O)OC(C)(C)C)C(=O)OC(C)(C)C | 4.57 |
| CC(C)(C)OC(=O)NCCCCN(CCCNC(=O)COn1nnc2ccccc21)C(=O)OC(C)(C)C | 4.22 |
| CC(C)(C)OC(=O)NCCCCN(CCCNC(=O)OC(C)(C)C)C(=O)COn1nnc2ccccc21 | 4.94 |
| CC(C)(C)OC(=O)NCCCCNC(=O)COn1nnc2ccccc21 | < 4.00 |
| Cl.Cl.Cl.NCCCNCCCCNCCCNC(=O)COn1nnc2ccccc21 | 4.96 |
| NCCCCNCCCN [SPERMIDINE] | 5.08 |
| CC(C)(C)OC(=O)NCCCNC(=O)COn1nnc2ccccc21 | < 4.00 |
| Cl.Cl.NCCCCNCCCNC(=O)COn1nnc2ccccc21 | < 4.00 |
| Cl.Cl.NCCCCN(CCCN)C(=O)COn1nnc2ccccc21 | < 4.00 |
| CC(C)(C)OC(=O)NCCCN(CCCCNC(=O)COn1nnc2ccccc21)C(=O)OC(C)(C)C | < 4.00 |
| Cl.NCCCCNC(=O)COn1nnc2ccccc21 | < 4.00 |

Test system: Leishmania donovani
Assay: Antileishmanial against of Leishmania donovani LV9 intramacrophage amastigotes infected in mouse RAW 264.7 cells after 48 hrs by SYBR1 green-based qPCR analysis
Assay type: functional, cell-based
Conditions: LV9, RAW264.7, 48 h

| Structure (SMILES) | pIC50 |
| --- | --- |
| Cl.NCCCNC(=O)COn1nnc2ccccc21 | 4.53 |
| O=C(O)COn1nnc2ccccc21 | < 4.00 |
| CCCCCCCCCCCCCCCCOP(=O)([O-])OCC[N+](C)(C)C [MILTEFOSINE] | 5.82 |
| Cl.Cl.NCCCNCCCCNC(=O)COn1nnc2ccccc21 | < 4.00 |
| CC(C)(C)OC(=O)NCCCN(CCCCN(CCCNC(=O)COn1nnc2ccccc21)C(=O)OC(C)(C)C)C(=O)OC(C)(C)C | 4.46 |
| CC(C)(C)OC(=O)NCCCCN(CCCNC(=O)COn1nnc2ccccc21)C(=O)OC(C)(C)C | 4.17 |
| CC(C)(C)OC(=O)NCCCCN(CCCNC(=O)OC(C)(C)C)C(=O)COn1nnc2ccccc21 | 5.51 |
| CC(C)(C)OC(=O)NCCCCNC(=O)COn1nnc2ccccc21 | < 4.00 |
| Cl.Cl.Cl.NCCCNCCCCNCCCNC(=O)COn1nnc2ccccc21 | 4.41 |
| NCCCCNCCCN [SPERMIDINE] | < 4.00 |
| CC(C)(C)OC(=O)NCCCNC(=O)COn1nnc2ccccc21 | 4.25 |
| Cl.Cl.NCCCCNCCCNC(=O)COn1nnc2ccccc21 | < 4.00 |
| Cl.Cl.NCCCCN(CCCN)C(=O)COn1nnc2ccccc21 | 4.63 |
| CC(C)(C)OC(=O)NCCCN(CCCCNC(=O)COn1nnc2ccccc21)C(=O)OC(C)(C)C | 4.38 |
| Cl.NCCCCNC(=O)COn1nnc2ccccc21 | < 4.00 |

Test system: not listed separately
Assay: Selectivity index, ratio of CC50 for mouse RAW 264.7 cells to IC50 for Leishmania donovani LV9 intramacrophage amastigotes infected in mouse RAW 264.7 cells
Assay type: functional
Conditions: not given
Summary of the method: as §1

| Structure (SMILES) | Ratio CC50/IC50 |
| --- | --- |
| Cl.NCCCNC(=O)COn1nnc2ccccc21 | 3 |
| CC(C)(C)OC(=O)NCCCN(CCCCN(CCCNC(=O)COn1nnc2ccccc21)C(=O)OC(C)(C)C)C(=O)OC(C)(C)C | 1 |
| CC(C)(C)OC(=O)NCCCCN(CCCNC(=O)COn1nnc2ccccc21)C(=O)OC(C)(C)C | 1 |
| CC(C)(C)OC(=O)NCCCCN(CCCNC(=O)OC(C)(C)C)C(=O)COn1nnc2ccccc21 | 4 |
| Cl.Cl.Cl.NCCCNCCCCNCCCNC(=O)COn1nnc2ccccc21 | 3 |
| CC(C)(C)OC(=O)NCCCNC(=O)COn1nnc2ccccc21 | 2 |
| Cl.Cl.NCCCCN(CCCN)C(=O)COn1nnc2ccccc21 | 4 |
| CC(C)(C)OC(=O)NCCCN(CCCCNC(=O)COn1nnc2ccccc21)C(=O)OC(C)(C)C | 2 |

Test system: Trypanosoma brucei
Assay: Inhibition of Trypanosoma brucei TryR using TS2 as substrate at 40 uM in presence of NADPH by spectrophotometric analysis
Conditions: not given
Summary of the method: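 Recombinant T. brucei TryR was screened with inhibitor at 40 µM in assay buffer containing 5% DMSO, at 40 or 100 µM TS2. Activity was followed as NADPH consumption at 340 nm and reported as percent inhibition against DMSO-matched controls.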

| Structure (SMILES) | inhibition [%] |
| --- | --- |
| Cl.Cl.NCCCCNCCCNC(=O)COn1nnc2ccccc21 | 80 |

Target: not listed separately
Assay: Mixed-type inhibition of Trypanosoma brucei TryR assessed as enzyme-inhibitor complex using TS2 as substrate in presence of NADPH by Lineweaver-Burk plot analysis
Conditions: not given
Summary of the method: (§2)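 Recombinant T. brucei TryR activity was followed as NADPH consumption at 340 nm with TS2 concentration varied, at 0, 10 and 40 µM inhibitor. Inhibition type and inhibitor constant were derived from Lineweaver–Burk plots.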

| Structure (SMILES) | pKi |
| --- | --- |
| Cl.Cl.NCCCCNCCCNC(=O)COn1nnc2ccccc21 | 5.17 |

Target: not listed separately
Assay: Mixed-type inhibition of Trypanosoma brucei TryR assessed as enzyme-substrate-inhibitor complex using TS2 as substrate in presence of NADPH by Lineweaver-Burk plot analysis
Conditions: not given
Summary of the method: as §2

| Structure (SMILES) | pKi |
| --- | --- |
| Cl.Cl.NCCCCNCCCNC(=O)COn1nnc2ccccc21 | 4.77 |
